Test results: ChEMBL document CHEMBL1133654, “Studies directed at the use of a parallel synthesis matrix to increase throughput in an in vivo assay” (2000)

Assay: Mean plasma clotting time (APTT) was measured following a single colonic dose with heparin in rats
Assay type: functional, Rattus norvegicus
Method in brief: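 Male Sprague-Dawley rats (300-350 g, fasted 12 h, groups of 5) were anesthetized with ketamine 44 mg/kg im and given one colonic dose (1 mL/kg) by catheter through the anus. Dosing was delivery agent 50 mg/kg plus heparin 25 mg/kg for single agents, or 50 mg/kg for mixtures, as a sonicated solution of apparent pH about 7. Citrated cardiac blood was taken at 0-1.5 h, and mean peak plasma APTT was reported.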

| Structure (SMILES) | APTT |
| --- | --- |
| Cc1ccccc1C(=O)NCCCC(=O)O | 24 s |
| O=C(O)CCCCCCCCCNC(=O)c1ccccc1O | 153 s |
| O=C(O)CCCCCCCCCNC(=O)c1ccccc1 | 31 s |
| O=C(O)CCCCCNC(=O)c1ccccc1O | 24 s |
| COc1ccccc1C(=O)NCCCCCC(=O)O | 31 s |
| O=C(O)CCCCCCCCCCCNC(=O)c1ccccc1O | 86 s |
| O=C(O)CCCCCCCCCNC(=O)c1ccccc1F | 27 s |
| O=C(O)CCCCCCCNC(=O)c1ccccc1O [SALCAPROZIC ACID] | 125 s |
| Cc1ccccc1C(=O)NCCCCCCCCCCCC(=O)O | 30 s |
| O=C(O)CCCCCNC(=O)c1ccccc1F | 28 s |
| COc1ccccc1C(=O)NCCCCCCCCCC(=O)O | 50 s |
| O=C(O)CCCCCCCNC(=O)c1ccccc1F | 25 s |
| O=C(O)CCCCCCCCCCCNC(=O)c1ccccc1F | 33 s |
| COc1ccccc1C(=O)NCCCC(=O)O | 26 s |
| O=C(O)CCCCCCCNC(=O)c1ccccc1 | 21 s |
| COc1ccccc1C(=O)NCCCCCCCC(=O)O | 27 s |
| COc1ccccc1C(=O)NCCCCCCCCCCCC(=O)O | 54 s |
| O=C(O)CCCNC(=O)c1ccccc1 | 22 s |
| O=C(O)CCCNC(=O)c1ccccc1O | 31 s |
| O=C(O)CCCNC(=O)c1ccccc1F | 22 s |
| Cc1ccccc1C(=O)NCCCCCCCCCC(=O)O | 34 s |
| Cc1ccccc1C(=O)NCCCCCC(=O)O | 26 s |
| Cc1ccccc1C(=O)NCCCCCCCC(=O)O | 23 s |
| O=C(O)CCCCCNC(=O)c1ccccc1 | 33 s |
| O=C(O)CCCCCCCCCCCNC(=O)c1ccccc1 | 24 s |
